pIC50, pKd: −log10 of the molar value. One block for each molecule: values may come before it. Activity calls are given as the source filed them. No cut-off for these calls is given here.
Columns and labels:
[1] = biological target: T1, BAG family molecular chaperone regulator 3 (Homo sapiens, UniProt O95817); assay: Binding affinity to full length recombinant human BAG3 assessed as dissociation constant by SPR analysis
[2] = Solubility of compound; assay type: physicochemical
HeLa [3] = assay: Induction of apoptosis in human HeLa cells assessed as increase in apoptotic cells at 20 uM incubated for 72 hrs by Annexin V-FITC/PI staining based flow cytometry analysis relative to control; assay type: functional
How it was run: (§1)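 HeLa cells (2×10^4) incubated 72 h at 20–50 μM. Stained with Annexin V-FITC and PI for 15 min at RT, then analysed by flow cytometry. Reported as percentage of live, apoptotic and necrotic cells versus control, mean ± SD of three independent experiments.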

HeLa [4] = assay: Downregulation of FOXM1 expression in human HeLa cells incubated for 72 hrs by Western blot analysis; assay type: functional, cell-based
How it was run: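 HeLa cells treated 72 h at 30 and 15 μM. Lysates (30 μg protein) separated on 10 % SDS-PAGE and blotted with anti-FOXM1 (1:500), β-tubulin as loading control. Detection by ECL, quantified by densitometry.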

HeLa [5] = assay: Induction of apoptosis in human HeLa cells assessed as increase in caspase 3 expression incubated for 72 hrs by flow cytometry analysis; assay type: functional, cell-based; settings: dose 10-50 µM
How it was run: (§2)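 HeLa cells (2.5×10^5/well) treated 24 h after seeding for 72 h at 10, 25, 50 μM (reference inhibitor 10 μM) or 0.1 % DMSO. Fixed in 1 % formaldehyde (20 min, 4 °C), permeabilized with 0.1 % Triton, stained with anti-caspase 3, anti-caspase 9 or anti-p21 plus secondary antibodies. Read by flow cytometry as percentage of positive cells.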

HeLa [6] = assay: Induction of apoptosis in human HeLa cells assessed as increase in apoptotic cells at 50 uM incubated for 72 hrs by Annexin V-FITC/PI staining based flow cytometry analysis relative to control; assay type: functional; how it was run: as §1
HeLa [7] = assay: Induction of cell cycle arrest in human HeLa cells assessed as increase in hypodiploid nuclei at 10 to 50 uM incubated for 72 hrs by PI staining based flow cytometry analysis; assay type: functional; settings: dose 10-50 µM
How it was run: (§3)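 HeLa cells (1×10^5/well) adhered 24 h, then treated 72 h with 10, 25 and 50 μM (reference inhibitor 1, 5, 10 μM), with 0.1 % DMSO negative and 10 % positive controls. Dead and live cells pooled, stained with 50 mg/L PI in 0.1 % citrate/0.1 % Triton X-100 for 30 min at 4 °C in the dark. Sub-G0/G1 percentage measured by flow cytometry, debris gated out.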

[8] = (§4) Binding affinity to recombinant human HSP70 assessed as dissociation constant by SPR analysis
How it was run: (§5)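 HSP70 amine-coupled on CM5 chip from 0.045 µg µl⁻¹ in 10 mM acetate pH 4.5, density 20 kRU, with unmodified reference surface. Compounds from 10 mM DMSO stocks diluted 1:20 in PBS-P (final 5.0 % DMSO), 10 concentrations by 1:2 dilution spanning 0–100 µM. Run at 25 °C, 20 µL/min, 90 s association, 400 s dissociation; KD reported ± SD.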

Homo sapiens [9] = organism: Homo sapiens; assay: Inhibition of Hsp70 (unknown origin) ATPase activity assessed as residual activity at 10 uM by ATPase activity incubated for 1 hr by ADP-glo assay relative to control
How it was run: (§6)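 HSP70 ATPase assay by ADP-Glo. HSP70 plus HSP40 pre-incubated with compound for 30 min at RT, then ATP added and reacted 1 h at 30 °C with 1 % DMSO final. ADP-Glo reagent added for 1 h, then detection reagent for 20 min, and luminescence read. Activity scaled between no-compound (100 %) and no-HSP70 (0 %) wells; run in duplicates.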

HeLa [10] = assay: Induction of apoptosis in human HeLa cells assessed as increase in apoptotic cells at 30 uM incubated for 72 hrs by Annexin V-FITC/PI staining based flow cytometry analysis relative to control; assay type: functional; how it was run: as §1
HeLa [11] = assay: Induction of apoptosis in human HeLa cells assessed as increase in apoptotic cells incubated for 72 hrs by Annexin V-FITC/PI staining based flow cytometry analysis; assay type: functional, cell-based; settings: dose 20-50 µM; how it was run: as §1
HaCaT [12] = assay: Cytotoxicity against human HaCaT cells at 10 to 50 uM incubated for 72 hrs by MTT assay; assay type: toxicity, cell-based; settings: dose 10-50 µM
How it was run: (§7)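 HaCaT keratinocytes seeded at 5.0×10^3 cells/well in triplicate and allowed to attach for 24 h. Exposed to 10 and 50 μM for 24, 48 or 72 h with 0.1 % DMSO control, then read by MTT reduction (3 h, 37 °C) with absorbance at 570 nm.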

HeLa [13] = assay: Induction of apoptosis in human HeLa cells assessed as increase in caspase 9 expression incubated for 72 hrs by flow cytometry analysis; assay type: functional, cell-based; settings: dose 10-50 µM; how it was run: as §2
HeLa [14] = assay: Cytotoxicity against human HeLa cells assessed as mortality rate at 10 to 50 uM incubated for 72 hrs by MTT assay relative to control; assay type: functional; settings: dose 10-50 µM
How it was run: (§8)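 MTT reduction assay. Cells grown in DMEM/high glucose with 10 % FBS, 2 mM glutamine and penicillin/streptomycin at 37 °C, 5 % CO2. HeLa seeded at 3.5×10^3 and HaCaT at 5.0×10^3 cells/well, in triplicate. After 24 h attachment, compounds added at 10 and 50 μM for 72 h. Controls: 0.1 % DMSO (negative) and 10 % DMSO (positive). MTT added for 3 h at 37 °C, formazan dissolved in DMF/SDS (pH 4.5), absorbance read at 570 nm. Three independent experiments.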

Homo sapiens [15] = organism: Homo sapiens; assay: Inhibition of Hsp70 (unknown origin) ATPase activity assessed as residual activity at 50 uM by ATPase activity incubated for 1 hr by ADP-glo assay relative to control; how it was run: as §6
HaCaT [16] = assay: Cytotoxicity against human HaCaT cells at 10 to 50 uM incubated for 48 hrs by MTT assay; assay type: toxicity, cell-based; settings: dose 10-50 µM; how it was run: as §7
HaCaT [17] = assay: Cytotoxicity against human HaCaT cells assessed as mortality at 10 to 50 uM incubated for 72 hrs by MTT assay; assay type: toxicity, cell-based; settings: dose 10-50 µM
HaCaT [18] = assay: Cytotoxicity against human HaCaT cells at 10 to 50 uM incubated for 24 hrs by MTT assay; assay type: toxicity, cell-based; settings: dose 10-50 µM; how it was run: as §7
HeLa [19] = assay: Downregulation of FOXM1 expression in human HeLa cells at 50 uM incubated for 72 hrs by Western blot analysis; assay type: functional, cell-based
HeLa [20] = assay: Upregulation of p21 expression in human HeLa cells incubated for 72 hrs by flow cytometry analysis; assay type: functional, cell-based; settings: dose 10-50 µM; how it was run: as §2
HeLa [21] = assay: Cytotoxicity against human HeLa cells assessed as cell viability incubated for 72 hrs by MTT assay
[22] = biological target: T1, BAG family molecular chaperone regulator 3; assay: Binding affinity to recombinant human BAG3 domain assessed as dissociation constant by SPR analysis
HaCaT [23] = assay: Cytotoxicity against human HaCaT cells assessed as mortality rate at 50 uM incubated for 72 hrs by MTT assay relative to control; assay type: toxicity, cell-based; how it was run: as §8
A-375 = assay: Cytotoxicity against human A-375 cells assessed as cell viability incubated for 72 hrs by MTT assay; assay type: functional, cell-based; settings: A-375, 72 h
Homo sapiens [24] = organism: Homo sapiens; assay: as §4; how it was run: as §5
A549 = assay: Cytotoxicity against human A549 cells assessed as cell viability incubated for 72 hrs by MTT assay; assay type: functional, cell-based; settings: A549, 72 h
HeLa [25] = assay: Induction of cell cycle arrest in human HeLa cells assessed as increase in hypodiploid nuclei incubated for 72 hrs by PI staining based flow cytometry analysis; assay type: functional; settings: dose 1-10 µM; how it was run: as §3

T1 sequence (O95817 whole entry): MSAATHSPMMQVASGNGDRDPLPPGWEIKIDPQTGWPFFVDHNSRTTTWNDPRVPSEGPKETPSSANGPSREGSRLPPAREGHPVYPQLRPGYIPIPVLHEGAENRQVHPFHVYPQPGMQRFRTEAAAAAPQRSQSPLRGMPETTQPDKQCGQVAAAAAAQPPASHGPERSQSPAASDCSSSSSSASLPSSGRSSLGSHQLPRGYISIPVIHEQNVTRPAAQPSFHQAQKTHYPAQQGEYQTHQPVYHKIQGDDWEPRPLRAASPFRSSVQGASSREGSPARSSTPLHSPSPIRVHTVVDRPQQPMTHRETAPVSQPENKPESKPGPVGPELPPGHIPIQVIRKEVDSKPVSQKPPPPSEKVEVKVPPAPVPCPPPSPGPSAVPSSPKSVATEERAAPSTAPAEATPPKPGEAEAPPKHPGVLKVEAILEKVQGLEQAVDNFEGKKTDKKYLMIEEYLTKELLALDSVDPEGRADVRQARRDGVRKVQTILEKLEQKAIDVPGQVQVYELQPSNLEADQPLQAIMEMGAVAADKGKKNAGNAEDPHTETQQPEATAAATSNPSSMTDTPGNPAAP

- Activity [1]: inactive
Compound: CCCCNC(=O)C(c1ccccc1Br)N(Cc1ccccc1)C(=O)Cn1cc(-c2ccccc2)nn1 (stereo not given)

- solubility [2]: Insoluble
Compound: CCCCNC(=O)C(c1ccc(C(F)(F)F)cc1)N(CCC)C(=O)Cn1cc(-c2cccc(C)c2)nn1 (stereo not given)

- Activity (Homo sapiens [24]): inactive
Compound: CCOC(=O)CN1C(=O)S/C(=C\c2ccc(O)c(O)c2)C1=O
- pIC50 (A-375): 4.78
- pIC50 (A549): 4.49
- pIC50 (HeLa [21]): < 4.30

- Activity [1]: inactive
Compound: CCCCNC(=O)C(c1ccccc1Br)N(Cc1ccccc1)C(=O)Cn1cc(CCC(C)C)nn1 (stereo not given)

- Activity [1]: inactive
Compound: CCCCNC(=O)C(c1ccccc1Br)N(CC(C)CC)C(=O)Cn1cc(CCC(C)C)nn1 (stereo not given)

The next lines start with the molecule.

Compound: CCCCNC(=O)C(c1cc(O)ccc1Br)N(CC(C)CC)C(=O)Cn1cc(-c2cccc(OC)c2)nn1 (stereo not given)
- Activity [1]: inactive

Compound: CCCCNC(=O)C(c1ccccc1Br)N(C(=O)Cn1cc(CCC(C)C)nn1)c1ccc(Cl)cc1 (stereo not given)
- Activity [1]: inactive

Compound: Cc1ccc(S(=O)(=O)CNC(=O)C(c2ccccc2Br)N(Cc2ccccc2)C(=O)Cn2cc(-c3ccccc3)nn2)cc1 (stereo not given)
- Activity [1]: inactive

Compound: CCCCNC(=O)C(c1c[nH]c(=O)[nH]c1=O)N(CC(C)CC)C(=O)Cn1cc(-c2cc(C)c(C)cc2C)nn1 (stereo not given)
- Activity (HeLa [3]): 18.6%
- Activity (HeLa [4]): Dose-dependent-effect
- Activity (HeLa [5]): Dose-dependent-effect
- Activity (HeLa [6]): 26.2%
- Activity (HeLa [7]): Active
- pKd [8]: 4.47
- Activity (Homo sapiens [9]): 20%
- Activity (HeLa [10]): 23%
- Activity (HeLa [11]): Dose-dependent-effect
- Activity (HaCaT [12]): Non-toxic
- Activity (HeLa [13]): Dose-dependent-effect
- mortality (HeLa [14]): 70%
- Activity (Homo sapiens [15]): 40%
- Activity (HaCaT [16]): Non-toxic
- Activity (HaCaT [17]): Non-toxic
- Activity (HaCaT [18]): Non-toxic
- Activity (HeLa [19]): inactive
- Activity (HeLa [20]): Dose-dependent-effect
- pIC50 (HeLa [21]): 4.31

Compound: CCCCNC(=O)C(c1ccc(Cl)nc1)N(CC(C)CC)C(=O)Cn1cc(C(C)(O)c2ccc(F)cc2)nn1 (stereo not given)
- Activity [1]: inactive
- Kd [22]: Not_determined

Compound: CCCCNC(=O)C(c1c(Br)ccnc1Cl)N(CC(C)CC)C(=O)Cn1cc(-c2cccc(O)c2)nn1 (stereo not given)
- Activity [1]: inactive

Compound: CCCCNC(=O)C(c1ccc2cn[nH]c2c1)N(CC(C)CC)C(=O)Cn1cc(-c2cc(C)ccc2C)nn1 (stereo not given)
- mortality (HeLa [14]): 70%
- mortality (HaCaT [23]): 60%

Compound: CCn1c(=O)/c(=C2\Sc3ccccc3N2C)s/c1=C\c1cccc[n+]1C
- Activity (HeLa [25]): Dose-dependent-effect
- Activity [1]: inactive
- pKd [8]: 4.39
- Activity (Homo sapiens [9]): 30%
- Activity (Homo sapiens [15]): 43%
